Assay results taken from ChEMBL document CHEMBL1154743, “A novel potent nicotinamide phosphoribosyltransferase inhibitor synthesized via click chemistry” (J Med Chem, 2010).
pIC50: −log10 of the molar value. Active and inactive are the calls of the source. The calls are words filed in the database; no cut-off is given here.

Columns and labels:
SH-SY5Y [1] = experiment: Induction of autophagy in human SH-SY5Y cells assessed as LC3/phosphotidylethanolamine coupling after 40 hrs by Western blot analysis; assay type: functional, cell-based
In short: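 Western blot of LC3-I and LC3-II, with tubulin as reference, in untreated and treated cells exposed to 10 nM compound. Six independent experiments were run, using two LC3 antibodies from different sources.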

SH-SY5Y [2] = experiment: Cytotoxicity against human SH-SY5Y cells assessed as cell viability after 48 hrs by MTT assay; assay type: functional, cell-based
In short: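 SH-SY5Y cells incubated with compound for 48 h and viability measured by MTT. Values are mean ± SEM of 8-12 determinations.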

SH-SY5Y [3] = experiment: Cytotoxicity against human SH-SY5Y cells assessed as reduction of total cellular NAD(P) level; assay type: functional, cell-based
SH-SY5Y [4] = experiment: Cytotoxicity against human SH-SY5Y cells assessed as reduction of total cellular NAD(P) level at 300 nM relative to control; assay type: functional; design: scale not given: the % may be the effect or the level left
In short: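 Total cellular NAD levels in SH-SY5Y cells screened at a single fixed concentration of 300 nM. Expressed relative to control, n = 10.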

SH-SY5Y [5] = experiment: Cytotoxicity against human SH-SY5Y cells assessed as reduction of total cellular NAD(P) level at 1 uM relative to control; assay type: functional; design: scale not given: the % may be the effect or the level left
SH-SY5Y [6] = experiment: Cytotoxicity against human SH-SY5Y cells assessed as cell viability after 48 hrs by MTT assay relative to control in presence of nicotinamide; assay type: functional

SMILES	Activity (SH-SY5Y [1])	pIC50 (SH-SY5Y [2])	pIC50 (SH-SY5Y [3])	Activity (SH-SY5Y [4])	Activity (SH-SY5Y [5])	Activity (SH-SY5Y [6])
O=C(/C=C/c1cccnc1)NCCCCC1CCN(C(=O)c2ccccc2)CC1 [DAPORINAD]	Active	8.77	9.30			
O=C(CCCCCCCn1cc(-c2cccnc2)nn1)Nc1ccccc1Cc1ccccc1		7.14		75.2%	30%	
O=C(CCCCCCn1cc(-c2cccnc2)nn1)NCC(c1ccccc1)c1ccccc1				83.8%	16.8%	
N#CCCCc1cn(-c2ccncc2)nn1				87.8%	31%	
COc1ccccc1NC(=O)CCCCCCn1cc(-c2cccnc2)nn1				87.9%		
NC(=O)c1cccnc1 [NIACINAMIDE]						31%
O=C(CCCCCCn1cc(-c2cccnc2)nn1)Nc1ccccc1-c1ccccc1		7.25		88.2%	26.2%	
O=C(CCCCCCn1cc(-c2cccnc2)nn1)Nc1ccccc1Cl		6.69		79.5%		
O=C(CCCCCCCn1cc(-c2cccnc2)nn1)n1c2ccccc2c2ccccc21		7.43	7.77	12%		
O=C(CCCCCCCCn1cc(-c2cccnc2)nn1)NCC(c1ccccc1)c1ccccc1		6.80		77.3%	32.3%	
O=C(CCCCCCCCn1cc(-c2cccnc2)nn1)Nc1ccccc1Cc1ccccc1		7.09		74.7%	13.1%	
O=C(CCCCCCn1cc(-c2cccnc2)nn1)Nc1ccccc1Cc1ccccc1				86.1%	28%	
O=C(CCCCCCCCn1cc(-c2cccnc2)nn1)Nc1ccccc1-c1ccccc1		7.84	7.07	35.6%	13%	
O=C(CCCCCCCn1cc(-c2cccnc2)nn1)NCC(c1ccccc1)c1ccccc1		7.01	7.31	11%	23%	
O=C(CCCCCCCn1cc(-c2cccnc2)nn1)Nc1ccccc1Oc1ccccc1		7.43		87.9%	17.7%	
O=C(CCCCCCCn1cc(-c2cccnc2)nn1)Oc1ccccc1-c1ccccc1				74.7%		
O=C(CCCCCCCCn1cc(-c2cccnc2)nn1)Nc1ccccc1Oc1ccccc1		7.11		79.5%	22.6%	
O=C(CCCCCCn1cc(-c2cccnc2)nn1)Nc1ccccc1Oc1ccccc1		6.92		81.3%	24.7%	
